Experimental data: ChEMBL document CHEMBL1149612, “Synthesis and antiproliferative activity of clausine E, mukonine, and koenoline bioisosteres” (Bioorg Med Chem, 2007)

Experiments:
SW480 [1] = test: Cell cycle arrest in SW480 cells by accumulation at S phase at 100 uM after 72 hrs; format: functional, Homo sapiens
Method in brief: (§1)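 Colorectal cells given 100 µM compound for 72 h. Afterwards 10^6 cells/mL were resuspended in propidium iodide solution and held overnight at 4 °C, then run on flow cytometry. Doublets and aggregates were gated out on FL2-area/FL2-width before calculating the percentage of cells in G1, S and G2/M phases.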

SW480 [2] = test: Cell cycle arrest in SW480 cells by accumulation at G2/M phase at 100 uM after 72 hrs; format: functional, Homo sapiens; method in brief: as §1
SW480 [3] = test: Cell cycle arrest in SW480 cells by accumulation at G1 phase at 100 uM after 72 hrs; format: functional, Homo sapiens; method in brief: as §1
SW48 [4] = test: Antiproliferative activity against human SW48 cells after 72 hrs; format: functional, cell-based; conditions: SW48, 72 h
Method in brief: (§2)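 Asynchronously growing cells seeded at 5 × 10^3 cells/well and held 24 h in medium, then exposed to drug for 72 h; MTT reagent (5 mg/mL stock) added. Growth taken as absorbance of treated wells as percent of untreated controls. IC50 is the dose giving 50% growth inhibition versus untreated cells. Five separate experiments, each in triplicate; mean ± SD.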

HCT-116 [5] = test: Cell cycle arrest in HCT116 cells by accumulation at G1 phase at 100 uM after 72 hrs; format: functional, Homo sapiens; method in brief: as §1
HCT-116 [6] = test: Cell cycle arrest in HCT116 cells by accumulation at S phase at 100 uM after 72 hrs; format: functional, Homo sapiens; method in brief: as §1
SW48 [7] = test: Cell cycle arrest in SW48 cells by accumulation at G1 phase at 100 uM after 72 hrs; format: functional, Homo sapiens; method in brief: as §1
[8] = Antiproliferative activity against human Mes-sa cells after 72 hrs; format: functional, cell-based
Method in brief: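 Cells seeded at 5 × 10^3 cells/well and allowed 24 h in medium before compound addition. Exposure lasted 72 h, followed by MTT read-out. Growth was expressed as absorbance relative to untreated controls, and IC50 was taken as the dose giving 50% growth inhibition. Five separate experiments were run, each in triplicate, reported as mean ± SD.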

SW48 [9] = test: Cell cycle arrest in SW48 cells by accumulation at S phase at 100 uM after 72 hrs; format: functional, Homo sapiens; method in brief: as §1
HCT-116 [10] = test: Antiproliferative activity against human HCT116 cells after 72 hrs; format: functional, cell-based; conditions: HCT-116, 72 h; method in brief: as §2
SW480 [11] = test: Antiproliferative activity against human SW480 cells after 72 hrs; format: functional, cell-based; conditions: SW480, 72 h; method in brief: as §2
SW48 [12] = test: Cell cycle arrest in SW48 cells by accumulation at G2/M phase at 100 uM after 72 hrs; format: functional, Homo sapiens; method in brief: as §1
MCF7 = test: Antiproliferative activity against human MCF7 cells after 72 hrs; format: functional, cell-based; conditions: MCF7, 72 h; method in brief: as §2
HCT-116 [13] = test: Cell cycle arrest in HCT116 cells by accumulation at G2/M phase at 100 uM after 72 hrs; format: functional, Homo sapiens; method in brief: as §1

Row | Compound | Activity (SW480 [1]) [%] | Activity (SW480 [2]) [%] | Activity (SW480 [3]) [%] | IC50 (SW48 [4]) [µM] | Activity (HCT-116 [5]) [%] | Activity (HCT-116 [6]) [%] | Activity (SW48 [7]) [%] | IC50 [8] [µM] | Activity (SW48 [9]) [%] | IC50 (HCT-116 [10]) [µM] | IC50 (SW480 [11]) [µM] | Activity (SW48 [12]) [%] | IC50 (MCF7) [µM] | Activity (HCT-116 [13]) [%]
1 | COC(=O)c1cc(O)c2[nH]c3ncccc3c2c1 | 26.5 | 14.7 | 58.7 | 9 | 56.6 | 29.1 | 62.4 | 16 | 18.9 | 7.1 | 8.8 | 18.7 | 11 | 14.3
2 | COC(=O)c1cc(OC)c2[nH]c3ncccc3c2c1 | 27.3 | 11.9 | 60.7 | 5.6 | 52.6 | 31 | 59 | 144 | 23 | 8.6 | 4.7 | 18.1 | 4.4 | 16.4
3 | COc1cc(CO)cc2c1[nH]c1ncccc12 | 33 | 14.7 | 52.3 | 21.1 | 53.3 | 17.4 | 57.4 | 65 | 9.7 | 36.6 | 63.1 | 32.4 | 58 | 29.3
4 | COC(=O)c1cc(O)c2[nH]c3ccccc3c2c1 [CLAUSINE E] | 17.5 | 25.7 | 59.9 | 21 | 60 | 12.1 | 65.6 | 35 | 12.5 | 1.9 | 4.8 | 21.9 | 0.6 | 28
5 | O=c1[nH]cc(F)c(=O)[nH]1 [FLUOROURACIL] | – | – | – | 5.3 | – | – | – | – | – | 2.8 | 3.5 | – | 0.3 | –
6 | COC(=O)c1cc(OC)c2[nH]c3ccccc3c2c1 [MUKONINE] | 33.8 | 10.3 | 55.8 | 62 | 70.8 | 17.4 | 76.7 | 80 | 14.1 | 43 | 72 | 9 | 30 | 11.7
